Laboratory results: ChEMBL document CHEMBL1138762, “Novel cyclooxygenase-1 inhibitors discovered using affinity fingerprints” (J Med Chem, 2004)

biological target: T1, Prostaglandin G/H synthase 1 (Ovis aries, UniProt P05979); test: In vitro inhibitory activity against ovine cyclooxygenase-1 (COX-1); settings: not given
T1 sequence (P05979 whole entry): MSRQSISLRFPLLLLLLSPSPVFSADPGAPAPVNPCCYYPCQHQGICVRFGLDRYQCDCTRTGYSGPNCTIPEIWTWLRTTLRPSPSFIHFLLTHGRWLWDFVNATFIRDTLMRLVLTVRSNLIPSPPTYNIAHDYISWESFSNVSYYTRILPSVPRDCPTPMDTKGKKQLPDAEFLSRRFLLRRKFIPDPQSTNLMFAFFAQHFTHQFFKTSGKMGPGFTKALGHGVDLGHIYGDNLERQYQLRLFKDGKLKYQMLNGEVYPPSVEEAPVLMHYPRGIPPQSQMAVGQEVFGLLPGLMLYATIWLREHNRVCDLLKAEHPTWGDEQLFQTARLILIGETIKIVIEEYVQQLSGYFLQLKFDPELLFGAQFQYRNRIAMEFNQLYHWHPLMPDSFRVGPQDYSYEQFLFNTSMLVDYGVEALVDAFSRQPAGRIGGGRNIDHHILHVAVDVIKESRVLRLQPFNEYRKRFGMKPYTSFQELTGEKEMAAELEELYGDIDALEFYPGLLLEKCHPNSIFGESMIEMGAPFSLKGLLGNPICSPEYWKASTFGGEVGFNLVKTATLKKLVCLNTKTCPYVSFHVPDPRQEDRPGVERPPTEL
In short: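 Ovine COX-1 (0.17 unit/μL final) with heme (1 μM final) in Tris-HCl pH 8 buffer, preincubated with compound 10 min at room temperature. Started with saturating TMPD, then arachidonic acid to 10 μM, 5 min at room temperature. Absorbance increase at 590 nm. Half-log steps over −log[M] 9.0–3.5, DMSO 3% final. IC50 from nonlinear Hill fit, mean ± SEM of 2–5 determinations.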

**Q.** With O=C(Nc1ccccc1O)c1ccccc1Cl as the compound, how does the IC50 read?
**A.** 69 µM

**Q.** With O=C(c1ccccc1)c1ccc(O)c(C(=O)c2ccccc2)c1O as the compound, how does the IC50 read?
**A.** 6 µM

**Q.** For COc1c(O)ccc2c1oc1ccccc12, which IC50 is on record?
**A.** 29 µM

biological target: T2, Prostaglandin G/H synthase 1 (Ovis aries) (UniProt P05979); settings: 200 uM
T2 sequence (whole entry): T1 sequence (P05979 whole entry)

**Q.** How did the inhibition turn out when O=C(O)Cc1ccccc1Nc1c(Cl)cccc1Cl was run?
**A.** < 50%

biological target: T2, Prostaglandin G/H synthase 1 (Ovis aries); test: In vitro inhibitory activity against ovine cyclooxygenase-1 (COX-1) at 200 uM; Inactive; settings: not given

**Q.** How did the inhibition turn out when COc1ccc2cc([C@H](C)C(=O)O)ccc2c1 was run?
**A.** < 50%

**Q.** Which inhibition does the source give for COc1ccc2cc(CC(=O)O)ccc2c1 here?
**A.** < 50%

**Q.** How did the inhibition turn out when CC(C(=O)O)c1ccc(N2CC=CC2)c(Cl)c1 (configuration not stated) was run?
**A.** < 50%

**Q.** For CCCCC1C(=O)N(c2ccccc2)N(c2ccccc2)C1=O, which inhibition is on record?
**A.** < 50%

**Q.** CC(C)Cc1ccc(C(C)C(=O)O)cc1 (configuration not stated) was tested. Which inhibition did it give?
**A.** < 50%

**Q.** Which inhibition does the source give for CC(C(=O)O)c1cccc(C(=O)c2ccccc2)c1 (configuration not stated) here?
**A.** < 50%

**Q.** How did the inhibition turn out when CC(C(=O)O)c1ccc(N2Cc3ccccc3C2=O)cc1 (configuration not stated) was run?
**A.** < 50%

**Q.** For CCc1cccc2c3c([nH]c12)C(CC)(CC(=O)O)OCC3 (configuration not stated), which inhibition is on record?
**A.** < 50%

**Q.** Cc1cc(NC(=O)C2=C(O)c3ccccc3S(=O)(=O)N2C)no1 was tested. Which inhibition did it give?
**A.** < 50%

**Q.** For O=C(O)c1cc(-c2ccc(F)cc2F)ccc1O, which inhibition is on record?
**A.** < 50%

**Q.** How did the inhibition turn out when COc1ccc2c(c1)c(CC(=O)O)c(C)n2C(=O)c1ccc(Cl)cc1 was run?
**A.** < 50%

**Q.** CN1C(C(=O)Nc2ccccn2)=C(O)c2ccccc2S1(=O)=O was tested. Which inhibition did it give?
**A.** < 50%

**Q.** For COc1ccc2c(c1)c(CC(=O)OCC(=O)O)c(C)n2C(=O)c1ccc(Cl)cc1, which inhibition is on record?
**A.** < 50%
